In publication PMC9220501 (Chemico-Biological Interactions, 2022):

How the values were obtained:
Type in all cases: cell-based
[1] = test system: colon adenocarcinoma LS174; experiment: MTT cytotoxicity assay, LS174; conditions: Homo sapiens, LS174, 72 h, read-out: IC50 LS174
[2] = test system: chronic myelogenous leukemia K562 cells; experiment: MTT cytotoxicity assay, K562; conditions: Homo sapiens, K562, 72 h, read-out: IC50 K562
malignant melanoma A375 = experiment: MTT cytotoxicity assay, A375; conditions: Homo sapiens, A-375, 72 h, read-out: IC50 A375
In short: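 A375 cells were kept in RPMI 1640 with 10% FBS, 2 mM L-glutamine, 25 mM HEPES and penicillin-streptomycin at 37 °C and 5% CO2. Cells were seeded at 3000 per well and allowed to adhere for 20 h. They were treated for 72 h, and survival was read by MTT. IC50 is the mean ± SD of three independent experiments.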

lung fibroblasts MRC-5 = experiment: MTT cytotoxicity assay, normal MRC-5; conditions: Homo sapiens, MRC5, 72 h, read-out: IC50 MRC-5
[3] = test system: cervical adenocarcinoma HeLa; experiment: MTT cytotoxicity assay, HeLa; conditions: Homo sapiens, 72 h, read-out: IC50 HeLa
lung carcinoma A549 = experiment: MTT cytotoxicity assay, A549; conditions: Homo sapiens, A549, 72 h, read-out: IC50 A549

| SMILES | IC50 [1] [µM] | IC50 [2] [µM] | IC50 (malignant melanoma A375) [µM] | IC50 (lung fibroblasts MRC-5) [µM] | IC50 [3] [µM] | IC50 (lung carcinoma A549) [µM] |
| --- | --- | --- | --- | --- | --- | --- |
| COC(=O)C1=C(C)N(C)C(=S)NC1c1ccc([N+](=O)[O-])cc1 (centres unmarked) [4c, Methyl 4-(4′-nitrophenyl)-1,2,3,4-tetrahydro-1,6-dimethyl-2-thioxopyrimidine-5-carboxylate] | 185 ± 5.5 | 193 ± 3.75 | 158 ± 7.84 | 88.9 ± 6.31 | 122 ± 12.8 |  |
| COC(=O)C1=C(C)N(C)C(=S)NC1c1ccc(Cl)cc1 (centres unmarked) [4b, Methyl 4-(4′-chlorophenyl)-1,2,3,4-tetrahydro-1,6-dimethyl-2-thioxopyrimidine-5-carboxylate] | 153 ± 9.08 | 95.9 ± 1.85 | 102 ± 6.26 | 28.2 ± 0.32 | 81.8 ± 9.57 | 123 ± 6.05 |
| COC(=O)C1=C(C)N(C)C(=S)NC1c1ccc(O)c(OC)c1 (centres unmarked) [4e, Methyl 1,2,3,4-tetrahydro-4-(4′-hydroxy-3′-methoxyphenyl)-1,6-dimethyl-2-thioxopyrimidine-5-carboxylate] | 196 ± 2.87 | 197 ± 0.54 | 176 ± 2.9 | 114 ± 2.36 | 157 ± 6.52 |  |
| COC(=O)C1=C(C)N(C)C(=S)NC1c1ccc(C(=O)O)cc1 (centres unmarked) [4d, 4-(5-(methoxycarbonyl)-1,2,3,4-tetrahydro-1,6-dimethyl-2-thioxopyrimidin-4-yl)benzoic acid] | > 200 | 195 ± 7.62 | 199.6 ± 0.59 | 169 ± 8.98 | 139 ± 7.64 |  |
| COC(=O)C1=C(C)N(C)C(=S)NC1c1ccccc1 (centres unmarked) [4a, Methyl 1,2,3,4-tetrahydro-1,6-dimethyl-2-thioxo-4-phenylpyrimidine-5-carboxylate] | 170.5 ± 1.28 | 163 ± 4.62 | 123 ± 7.17 | 92.97 ± 0.59 | 128 ± 15.4 |  |
